From ChEMBL document CHEMBL2331331 (J Med Chem, 2013)
The source made the active and inactive calls. No cut-off for these calls is given here.

Key:
Jurkat = test: Cytotoxicity against human Jurkat cells assessed as growth inhibition after 72 hrs by MTT assay
[1] = molecular target: Megakaryocyte-associated tyrosine-protein kinase (Homo sapiens, UniProt P42679); test: Inhibition of CTK (unknown origin)
[2] = Inhibition of ERK (unknown origin); set-up: species or system Homo sapiens
MV4-11 [3] = test: Induction of apoptosis in human MV4-11 cells assessed as early apoptotic cells at 0.1 uM after 24 hrs by annexin V-FITC/propidium iodide staining-based FACS flow cytometric analysis (reference value: 1.61%); format: functional
MV4-11 [4] = test: Induction of apoptosis in human MV4-11 cells assessed as late apoptotic cells at 0.1 uM after 24 hrs by annexin V-FITC/propidium iodide staining-based FACS flow cytometric analysis (reference value: 4.28%); format: functional
MDA-MB-468 = test: Cytotoxicity against human MDA-MB-468 cells assessed as growth inhibition after 72 hrs by MTT assay; conditions: MDA-MB-468, 72 h
MV4-11 [5] = test: Induction of apoptosis in human MV4-11 cells assessed as late apoptotic cells at 0.003 uM after 24 hrs by annexin V-FITC/propidium iodide staining-based FACS flow cytometric analysis (reference value: 4.28%); format: functional
MV4-11 [6] = test: Antitumor activity against FLT3-ITD-positive human MV4-11 cells xenografted in NOD-SCID mouse assessed as tumor growth inhibition at 10 mg/kg/day, po after 3 days by Ki67 staining-based light microscopic analysis relative to vehicle-treated control; format: functional, organism-based
Method in brief: (§1)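 Mice (NOD-SCID) bearing sc MV4-11 tumors given 10 mg/kg/d by oral gavage. Tumors removed after 2–4 days and formalin-fixed. Sections immunostained for Ki67 (proliferation) or p-STAT5, or TUNEL-stained (apoptosis). Imaged by light microscopy and compared with vehicle group.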

MCF7 = test: Cytotoxicity against human MCF7 cells assessed as growth inhibition after 72 hrs by MTT assay; conditions: MCF7, 72 h
[7] = molecular target: Receptor tyrosine-protein kinase erbB-2 (Homo sapiens, UniProt P04626); test: Inhibition of ERBB2 (unknown origin)
Method in brief: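 Single selected panel of recombinant human protein kinases, screened in vitro. The value reported is the IC50 against each kinase.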

[8] = molecular target: Serine/threonine-protein kinase/endoribonuclease IRE1 (Homo sapiens, UniProt O75460); test: Inhibition of ERN1 (unknown origin)
Sequence of Serine/threonine-protein kinase/endoribonuclease IRE1 (O75460 whole entry): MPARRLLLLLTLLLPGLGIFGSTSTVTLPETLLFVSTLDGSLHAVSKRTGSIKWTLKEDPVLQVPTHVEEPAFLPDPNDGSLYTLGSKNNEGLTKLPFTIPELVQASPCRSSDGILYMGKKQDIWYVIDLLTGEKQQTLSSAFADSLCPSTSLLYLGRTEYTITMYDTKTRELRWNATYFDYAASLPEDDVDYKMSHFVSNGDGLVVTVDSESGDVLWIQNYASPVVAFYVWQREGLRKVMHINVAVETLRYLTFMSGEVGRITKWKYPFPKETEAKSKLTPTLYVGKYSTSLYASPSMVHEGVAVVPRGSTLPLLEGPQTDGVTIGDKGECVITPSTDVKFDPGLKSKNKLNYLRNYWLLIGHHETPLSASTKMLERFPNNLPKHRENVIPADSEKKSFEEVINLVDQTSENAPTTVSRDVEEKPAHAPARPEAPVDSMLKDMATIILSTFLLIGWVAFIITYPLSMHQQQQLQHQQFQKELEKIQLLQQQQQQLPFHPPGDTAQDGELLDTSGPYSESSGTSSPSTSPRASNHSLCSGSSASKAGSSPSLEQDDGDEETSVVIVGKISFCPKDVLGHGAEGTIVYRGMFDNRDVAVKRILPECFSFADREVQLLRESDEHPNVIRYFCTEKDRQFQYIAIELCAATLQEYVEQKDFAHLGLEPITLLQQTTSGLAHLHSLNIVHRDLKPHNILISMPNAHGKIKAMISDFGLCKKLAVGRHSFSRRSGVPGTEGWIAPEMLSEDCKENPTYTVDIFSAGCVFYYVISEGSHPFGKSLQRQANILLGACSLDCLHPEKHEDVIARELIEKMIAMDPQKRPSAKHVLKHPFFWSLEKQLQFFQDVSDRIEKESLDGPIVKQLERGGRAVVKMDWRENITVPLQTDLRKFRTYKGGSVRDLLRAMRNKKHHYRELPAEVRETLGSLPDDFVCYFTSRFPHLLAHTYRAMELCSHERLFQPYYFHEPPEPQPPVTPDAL

DU-145 = test: Cytotoxicity against human DU145 cells assessed as growth inhibition after 72 hrs by MTT assay; conditions: DU-145, 72 h
[9] = molecular target: Platelet-derived growth factor receptor alpha (Homo sapiens, UniProt P16234); test: Inhibition of PDGFRalpha (unknown origin)
[10] = molecular target: Receptor tyrosine-protein kinase erbB-4 (Homo sapiens, UniProt Q15303); test: Inhibition of ERBB4 (unknown origin)
Sequence of Receptor tyrosine-protein kinase erbB-4 (Q15303 whole entry): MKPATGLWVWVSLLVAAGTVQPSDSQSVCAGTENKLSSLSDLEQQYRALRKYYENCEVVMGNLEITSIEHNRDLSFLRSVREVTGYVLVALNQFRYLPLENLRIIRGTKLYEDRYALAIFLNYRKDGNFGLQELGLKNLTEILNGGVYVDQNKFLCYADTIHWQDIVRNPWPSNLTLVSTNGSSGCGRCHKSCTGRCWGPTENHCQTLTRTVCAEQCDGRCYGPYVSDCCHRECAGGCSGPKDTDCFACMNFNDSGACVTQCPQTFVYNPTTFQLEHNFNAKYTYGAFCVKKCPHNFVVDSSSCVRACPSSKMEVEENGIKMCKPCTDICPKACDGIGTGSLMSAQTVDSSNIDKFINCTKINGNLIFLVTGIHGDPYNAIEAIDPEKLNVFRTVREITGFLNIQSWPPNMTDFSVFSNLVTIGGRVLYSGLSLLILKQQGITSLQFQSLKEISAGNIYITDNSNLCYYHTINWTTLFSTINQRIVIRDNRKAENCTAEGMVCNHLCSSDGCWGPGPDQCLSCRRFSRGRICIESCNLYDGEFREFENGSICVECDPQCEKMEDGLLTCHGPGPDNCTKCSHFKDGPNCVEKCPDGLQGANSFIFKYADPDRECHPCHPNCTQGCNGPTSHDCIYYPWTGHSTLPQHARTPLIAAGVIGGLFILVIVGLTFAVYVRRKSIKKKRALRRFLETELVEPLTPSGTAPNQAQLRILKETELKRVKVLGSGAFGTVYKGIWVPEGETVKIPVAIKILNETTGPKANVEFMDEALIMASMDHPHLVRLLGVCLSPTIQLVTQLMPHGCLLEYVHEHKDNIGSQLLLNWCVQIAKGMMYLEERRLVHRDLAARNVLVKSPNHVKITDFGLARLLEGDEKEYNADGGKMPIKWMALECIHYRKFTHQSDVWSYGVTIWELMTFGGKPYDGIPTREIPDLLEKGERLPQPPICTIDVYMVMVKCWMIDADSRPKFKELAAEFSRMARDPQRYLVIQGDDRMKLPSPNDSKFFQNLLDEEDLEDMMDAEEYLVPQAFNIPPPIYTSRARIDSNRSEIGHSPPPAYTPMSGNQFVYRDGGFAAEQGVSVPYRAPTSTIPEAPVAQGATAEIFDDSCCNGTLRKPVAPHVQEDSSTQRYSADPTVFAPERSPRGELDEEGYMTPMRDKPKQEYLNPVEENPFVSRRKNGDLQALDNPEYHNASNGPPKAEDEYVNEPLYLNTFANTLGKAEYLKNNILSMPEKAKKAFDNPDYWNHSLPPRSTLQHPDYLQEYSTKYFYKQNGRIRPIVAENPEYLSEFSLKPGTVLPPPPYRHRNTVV

Raji = test: Cytotoxicity against human Raji cells assessed as growth inhibition after 72 hrs by MTT assay
[11] = molecular target: Mitogen-activated protein kinase kinase kinase 9 (Homo sapiens, UniProt P80192); test: Inhibition of MLK1 (unknown origin)
Sequence of Mitogen-activated protein kinase kinase kinase 9 (P80192 whole entry): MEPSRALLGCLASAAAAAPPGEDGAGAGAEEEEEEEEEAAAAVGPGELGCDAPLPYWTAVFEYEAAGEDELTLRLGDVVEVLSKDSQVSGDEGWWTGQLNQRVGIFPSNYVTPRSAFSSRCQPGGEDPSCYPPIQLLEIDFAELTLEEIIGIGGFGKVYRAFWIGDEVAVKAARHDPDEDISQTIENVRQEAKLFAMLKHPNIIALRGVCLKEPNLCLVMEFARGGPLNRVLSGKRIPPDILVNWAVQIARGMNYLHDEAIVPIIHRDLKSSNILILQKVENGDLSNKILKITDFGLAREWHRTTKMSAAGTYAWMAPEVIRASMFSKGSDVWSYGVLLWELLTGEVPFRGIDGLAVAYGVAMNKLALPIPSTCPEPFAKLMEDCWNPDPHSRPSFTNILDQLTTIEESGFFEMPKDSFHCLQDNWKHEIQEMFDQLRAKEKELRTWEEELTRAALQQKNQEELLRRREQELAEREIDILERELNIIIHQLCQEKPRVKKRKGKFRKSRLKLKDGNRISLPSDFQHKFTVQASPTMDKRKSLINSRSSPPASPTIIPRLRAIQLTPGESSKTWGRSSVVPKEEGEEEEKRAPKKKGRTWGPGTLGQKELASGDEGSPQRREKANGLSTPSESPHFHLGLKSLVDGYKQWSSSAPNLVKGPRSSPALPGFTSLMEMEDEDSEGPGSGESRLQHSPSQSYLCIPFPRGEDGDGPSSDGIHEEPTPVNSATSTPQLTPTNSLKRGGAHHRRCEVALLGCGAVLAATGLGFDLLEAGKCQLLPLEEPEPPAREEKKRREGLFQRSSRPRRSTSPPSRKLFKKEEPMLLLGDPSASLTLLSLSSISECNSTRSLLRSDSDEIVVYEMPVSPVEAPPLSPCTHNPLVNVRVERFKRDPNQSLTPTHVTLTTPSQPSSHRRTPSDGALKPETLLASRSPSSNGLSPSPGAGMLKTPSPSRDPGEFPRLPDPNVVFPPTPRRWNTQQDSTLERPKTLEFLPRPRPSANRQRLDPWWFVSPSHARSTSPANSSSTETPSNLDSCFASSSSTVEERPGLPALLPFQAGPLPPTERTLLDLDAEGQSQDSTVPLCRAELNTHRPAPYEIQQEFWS

MV4-11 [12] = test: Induction of apoptosis in human MV4-11 cells assessed as late apoptotic cells at 0.001 uM after 24 hrs by annexin V-FITC/propidium iodide staining-based FACS flow cytometric analysis (reference value: 4.28%); format: functional
[13] = molecular target: Serine/threonine-protein kinase PAK 1 (Homo sapiens, UniProt Q13153); test: Inhibition of PAK1 (unknown origin)
MV4-11 [14] = test: Induction of apoptosis in FLT3-ITD-positive human MV4-11 cells xenografted in NOD-SCID mouse assessed as increase in apoptotic cells at 10 mg/kg/day, po by TUNEL assay; format: functional, organism-based; conditions: TDE = time-dependent effect; method in brief: as §1
MV4-11 [15] = test: Induction of apoptosis in human MV4-11 cells assessed as early apoptotic cells at 0.001 uM after 24 hrs by annexin V-FITC/propidium iodide staining-based FACS flow cytometric analysis (reference value: 1.61%); format: functional
[16] = molecular target: Dual specificity mitogen-activated protein kinase kinase 1 (Homo sapiens, UniProt Q02750); test: Inhibition of MEK1 (unknown origin)
Sequence of Dual specificity mitogen-activated protein kinase kinase 1 (Q02750 whole entry): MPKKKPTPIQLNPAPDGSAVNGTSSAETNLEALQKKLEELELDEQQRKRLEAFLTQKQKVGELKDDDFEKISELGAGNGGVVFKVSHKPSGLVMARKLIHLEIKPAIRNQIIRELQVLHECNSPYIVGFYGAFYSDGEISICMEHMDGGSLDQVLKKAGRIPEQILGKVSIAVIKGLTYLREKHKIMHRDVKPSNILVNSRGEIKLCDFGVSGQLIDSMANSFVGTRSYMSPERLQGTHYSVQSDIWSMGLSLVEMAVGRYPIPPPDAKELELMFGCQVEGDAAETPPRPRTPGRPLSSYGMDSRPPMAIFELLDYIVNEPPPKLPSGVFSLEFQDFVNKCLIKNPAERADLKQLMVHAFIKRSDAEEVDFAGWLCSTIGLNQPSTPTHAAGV

[17] = molecular target: Receptor-type tyrosine-protein kinase FLT3 (Homo sapiens, UniProt P36888, ITD); test: Binding affinity to FLT3-ITD mutant (unknown origin)
[18] = molecular target: Serine/threonine-protein kinase Chk1 (Homo sapiens, UniProt O14757); test: Inhibition of CHEK1 (unknown origin)
Sequence of Serine/threonine-protein kinase Chk1 (O14757 whole entry): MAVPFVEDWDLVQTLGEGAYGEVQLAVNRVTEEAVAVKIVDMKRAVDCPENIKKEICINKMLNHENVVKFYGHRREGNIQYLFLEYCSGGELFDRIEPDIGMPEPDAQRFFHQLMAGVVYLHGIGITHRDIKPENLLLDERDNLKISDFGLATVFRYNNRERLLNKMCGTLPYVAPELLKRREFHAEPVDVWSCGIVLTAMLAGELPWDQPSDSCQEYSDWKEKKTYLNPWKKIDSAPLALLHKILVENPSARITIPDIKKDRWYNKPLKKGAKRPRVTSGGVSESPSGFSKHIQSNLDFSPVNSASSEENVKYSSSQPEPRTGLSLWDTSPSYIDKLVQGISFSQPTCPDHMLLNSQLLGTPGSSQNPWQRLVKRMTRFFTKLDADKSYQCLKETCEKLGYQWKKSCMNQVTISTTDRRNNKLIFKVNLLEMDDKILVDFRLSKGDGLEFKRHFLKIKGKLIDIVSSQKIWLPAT

A549 = test: Cytotoxicity against human A549 cells assessed as growth inhibition after 72 hrs by MTT assay; conditions: A549, 72 h
U-937 = test: Cytotoxicity against human U937 cells assessed as growth inhibition after 72 hrs by MTT assay; conditions: U-937, 72 h
[19] = molecular target: Serine/threonine-protein kinase pim-1 (Homo sapiens, UniProt P11309); test: Inhibition of Pim-1 (unknown origin)
Sequence of Serine/threonine-protein kinase pim-1 (P11309 whole entry): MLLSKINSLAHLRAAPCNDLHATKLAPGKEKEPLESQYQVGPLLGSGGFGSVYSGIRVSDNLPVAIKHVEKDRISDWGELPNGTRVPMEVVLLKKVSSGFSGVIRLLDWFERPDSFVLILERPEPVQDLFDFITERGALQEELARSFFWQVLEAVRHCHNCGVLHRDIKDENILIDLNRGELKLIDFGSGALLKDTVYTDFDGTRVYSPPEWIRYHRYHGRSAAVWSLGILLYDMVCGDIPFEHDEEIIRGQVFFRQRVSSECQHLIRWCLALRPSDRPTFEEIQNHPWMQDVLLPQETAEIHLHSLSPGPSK

[20] = molecular target: T1, Receptor-type tyrosine-protein kinase FLT3 (Homo sapiens, UniProt P36888); test: Inhibition of FLT3 (unknown origin)
T1 sequence (P36888 whole entry): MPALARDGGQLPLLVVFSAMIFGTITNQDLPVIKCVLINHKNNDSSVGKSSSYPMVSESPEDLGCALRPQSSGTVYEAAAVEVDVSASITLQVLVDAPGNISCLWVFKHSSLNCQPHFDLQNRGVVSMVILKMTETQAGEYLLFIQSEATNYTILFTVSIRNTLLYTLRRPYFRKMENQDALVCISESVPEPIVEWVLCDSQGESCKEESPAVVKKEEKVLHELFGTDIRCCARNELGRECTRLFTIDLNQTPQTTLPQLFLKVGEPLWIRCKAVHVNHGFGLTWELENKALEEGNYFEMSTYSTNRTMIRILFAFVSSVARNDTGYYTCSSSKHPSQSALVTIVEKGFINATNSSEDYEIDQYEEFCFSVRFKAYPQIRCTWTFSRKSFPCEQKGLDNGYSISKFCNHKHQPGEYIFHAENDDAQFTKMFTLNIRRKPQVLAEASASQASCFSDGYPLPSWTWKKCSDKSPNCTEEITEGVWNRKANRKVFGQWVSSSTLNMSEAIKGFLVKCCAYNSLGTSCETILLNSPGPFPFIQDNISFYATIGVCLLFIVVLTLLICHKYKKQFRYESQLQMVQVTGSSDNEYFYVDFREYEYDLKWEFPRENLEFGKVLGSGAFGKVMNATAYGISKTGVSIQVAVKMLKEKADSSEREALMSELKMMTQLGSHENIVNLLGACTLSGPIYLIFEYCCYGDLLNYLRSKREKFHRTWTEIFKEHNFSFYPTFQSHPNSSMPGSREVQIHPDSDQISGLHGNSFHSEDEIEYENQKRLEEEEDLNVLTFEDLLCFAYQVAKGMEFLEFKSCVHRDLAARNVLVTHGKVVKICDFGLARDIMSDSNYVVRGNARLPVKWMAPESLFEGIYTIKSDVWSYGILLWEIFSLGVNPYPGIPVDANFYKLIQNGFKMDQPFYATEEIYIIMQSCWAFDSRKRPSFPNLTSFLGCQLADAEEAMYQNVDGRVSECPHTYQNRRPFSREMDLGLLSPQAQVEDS

K562 = test: Cytotoxicity against human K562 cells assessed as growth inhibition after 72 hrs by MTT assay; conditions: K562, 72 h

Sequence of Megakaryocyte-associated tyrosine-protein kinase (P42679 whole entry): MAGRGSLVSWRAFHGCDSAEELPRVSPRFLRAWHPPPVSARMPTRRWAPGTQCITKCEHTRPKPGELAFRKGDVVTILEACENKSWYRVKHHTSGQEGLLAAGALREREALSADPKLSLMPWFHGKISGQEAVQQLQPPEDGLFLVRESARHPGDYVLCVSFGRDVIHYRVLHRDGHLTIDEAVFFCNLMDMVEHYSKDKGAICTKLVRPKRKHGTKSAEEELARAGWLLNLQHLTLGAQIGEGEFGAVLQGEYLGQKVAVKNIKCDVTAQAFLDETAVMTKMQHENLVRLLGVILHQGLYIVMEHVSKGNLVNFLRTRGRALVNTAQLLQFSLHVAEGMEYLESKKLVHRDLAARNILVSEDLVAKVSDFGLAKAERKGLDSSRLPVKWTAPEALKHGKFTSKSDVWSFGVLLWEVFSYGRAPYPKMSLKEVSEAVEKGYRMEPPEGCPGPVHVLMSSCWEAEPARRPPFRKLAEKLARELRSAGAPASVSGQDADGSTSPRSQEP

For `O=C(Nc1ccc(Oc2ncnc3[nH]ncc23)cc1)Nc1ccc(Cl)c(C(F)(F)F)c1`, the IC50 (Jurkat) was 8.72 µM, the IC50 [1] was > 10 µM and the IC50 [2] was > 10 µM. For the same molecule, the Activity (MV4-11 [3]) was 9.96%, the Activity (MV4-11 [4]) was 25.8% and the IC50 (MDA-MB-468) was 6.68 µM. The Activity (MV4-11 [5]) was 7.11%, the TGI (MV4-11 [6]) was “Active” and the IC50 (MCF7) was > 10 µM. The IC50 [7] was > 10 µM, the IC50 [8] was > 10 µM and the IC50 (DU-145) was > 10 µM. For the same molecule, the IC50 [9] was 0.223 µM, the IC50 [10] was > 10 µM and the IC50 (Raji) was > 10 µM. For the same molecule, the IC50 [11] was > 10 µM, the Activity (MV4-11 [12]) was 5.5% and the IC50 [13] was > 10 µM. The Activity (MV4-11 [14]) was “tde”, the Activity (MV4-11 [15]) was 4.15% and the IC50 [16] was > 10 µM. For the same molecule, the Kd [17] was 0.0043 µM, the IC50 [18] was > 10 µM and the IC50 (A549) was > 10 µM. The IC50 (U-937) was > 10 µM, the IC50 [19] was > 10 µM and the IC50 [20] was 0.039 µM. For the same molecule, the IC50 (K562) was > 10 µM.
